# Measured values: ChEMBL document CHEMBL1153602, “Photochemical electrocyclisation of 3-vinylindoles to pyrido[2,3-a]-, pyrido[4,3-a]- and thieno[2,3-a]-carbazoles: design, synthesis, DNA binding and antitumor cell cytotoxicity” (2009)
# The source made the active and inactive calls. No cut-off for these calls is given here.
# Experiments:
# Calf thymus DNA [1] = experiment: Binding affinity to calf thymus DNA assessed as enhancement constant by fluorescence spectroscopy; format: nucleic-acid assay; conditions: Bos taurus
# In short: (§1)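 Drug at a fixed 20 µM in 1 ml BPE buffer in a 10 mm quartz cuvette, titrated with CT-DNA at 10–200 µM base pairs. Excitation was set at each compound's own wavelength (276–319 nm). Constants came from Stern–Volmer plots of F0/F against CT-DNA concentration, with the slope taken as Ksv.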
# HT-29 [2] = experiment: Cell cycle arrest in human HT-29 cells assessed as accumulation at S phase at 10 uM after 24 hrs using PI staining by flow cytometry; format: functional
# In short: (§2)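 HT-29 cells, 3×10^5 per sample in exponential growth, were exposed to graded drug concentrations for 24 h. Cells were then trypsinised, fixed in 70% ethanol and stained 30 min in the dark with propidium iodide (50 µg/ml) plus RNase (100 µg/ml). DNA content was measured by flow cytometry, quantifying cell-cycle phases and the sub-G1 fraction.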
# Nucleic Acid [3] = experiment: Binding affinity to poly(dA).poly(dT) duplex DNA assessed as change in thermal melting temperature at compound to DNA ratio of 0.25 by UV-vis spectroscopy; format: nucleic-acid assay
# Calf thymus DNA [4] = experiment: Binding affinity to calf thymus DNA assessed as change in melting temperature at a compound to DNA molar ratio of 0.5 by UV-vis spectroscopy; format: nucleic-acid assay; conditions: Bos taurus
# In short: (§3)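 UV absorbance of DNA at 260 nm recorded every minute from 20 to 100 °C, ramping 1 °C/min in a thermostated quartz cell. Tm is taken as the midpoint of the hyperchromic transition. ΔTm = Tm(DNA+drug) − Tm(DNA alone). Calf-thymus DNA or poly(dAdT)2 was used at DNA/drug ratios from 0.1 to 1.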
# HT-29 [5] = experiment: Growth inhibition of human HT-29 cells by MTS assay; format: functional
# In short: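 HT-29 cells, 3×10^3 per well, were seeded 24 h before treatment with compound at 1 nM–100 µM, run as 3 series of duplicate or triplicate points. After 72 h at 37 °C, MTS tetrazolium was added for 2 h and absorbance read at 492 nm. GC50 is the concentration halving cell number versus untreated control wells.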
# Calf thymus DNA [6] = experiment: Binding affinity to calf thymus DNA assessed as change in melting temperature at a compound to DNA molar ratio of 0.25 by UV-vis spectroscopy; format: nucleic-acid assay; conditions: Bos taurus; in short: as §3
# Nucleic Acid [7] = experiment: Binding affinity to poly(dA).poly(dT) duplex DNA assessed as change in thermal melting temperature at compound to DNA ratio of 0.5 by UV-vis spectroscopy; format: nucleic-acid assay
# HT-29 [8] = experiment: Cell cycle arrest in human HT-29 cells assessed as accumulation at G2/M phase at 25 uM after 24 hrs using PI staining by flow cytometry; format: functional, cell-based; in short: as §2
# [9] = molecular target: DNA topoisomerase 2-alpha (Homo sapiens) (UniProt P11388); experiment: Inhibition of human topoisomerase 2-mediated DNA relaxation assessed as double stranded break form by agarose gel electrophoresis
# Sequence of DNA topoisomerase 2-alpha (Homo sapiens) (P11388 whole entry): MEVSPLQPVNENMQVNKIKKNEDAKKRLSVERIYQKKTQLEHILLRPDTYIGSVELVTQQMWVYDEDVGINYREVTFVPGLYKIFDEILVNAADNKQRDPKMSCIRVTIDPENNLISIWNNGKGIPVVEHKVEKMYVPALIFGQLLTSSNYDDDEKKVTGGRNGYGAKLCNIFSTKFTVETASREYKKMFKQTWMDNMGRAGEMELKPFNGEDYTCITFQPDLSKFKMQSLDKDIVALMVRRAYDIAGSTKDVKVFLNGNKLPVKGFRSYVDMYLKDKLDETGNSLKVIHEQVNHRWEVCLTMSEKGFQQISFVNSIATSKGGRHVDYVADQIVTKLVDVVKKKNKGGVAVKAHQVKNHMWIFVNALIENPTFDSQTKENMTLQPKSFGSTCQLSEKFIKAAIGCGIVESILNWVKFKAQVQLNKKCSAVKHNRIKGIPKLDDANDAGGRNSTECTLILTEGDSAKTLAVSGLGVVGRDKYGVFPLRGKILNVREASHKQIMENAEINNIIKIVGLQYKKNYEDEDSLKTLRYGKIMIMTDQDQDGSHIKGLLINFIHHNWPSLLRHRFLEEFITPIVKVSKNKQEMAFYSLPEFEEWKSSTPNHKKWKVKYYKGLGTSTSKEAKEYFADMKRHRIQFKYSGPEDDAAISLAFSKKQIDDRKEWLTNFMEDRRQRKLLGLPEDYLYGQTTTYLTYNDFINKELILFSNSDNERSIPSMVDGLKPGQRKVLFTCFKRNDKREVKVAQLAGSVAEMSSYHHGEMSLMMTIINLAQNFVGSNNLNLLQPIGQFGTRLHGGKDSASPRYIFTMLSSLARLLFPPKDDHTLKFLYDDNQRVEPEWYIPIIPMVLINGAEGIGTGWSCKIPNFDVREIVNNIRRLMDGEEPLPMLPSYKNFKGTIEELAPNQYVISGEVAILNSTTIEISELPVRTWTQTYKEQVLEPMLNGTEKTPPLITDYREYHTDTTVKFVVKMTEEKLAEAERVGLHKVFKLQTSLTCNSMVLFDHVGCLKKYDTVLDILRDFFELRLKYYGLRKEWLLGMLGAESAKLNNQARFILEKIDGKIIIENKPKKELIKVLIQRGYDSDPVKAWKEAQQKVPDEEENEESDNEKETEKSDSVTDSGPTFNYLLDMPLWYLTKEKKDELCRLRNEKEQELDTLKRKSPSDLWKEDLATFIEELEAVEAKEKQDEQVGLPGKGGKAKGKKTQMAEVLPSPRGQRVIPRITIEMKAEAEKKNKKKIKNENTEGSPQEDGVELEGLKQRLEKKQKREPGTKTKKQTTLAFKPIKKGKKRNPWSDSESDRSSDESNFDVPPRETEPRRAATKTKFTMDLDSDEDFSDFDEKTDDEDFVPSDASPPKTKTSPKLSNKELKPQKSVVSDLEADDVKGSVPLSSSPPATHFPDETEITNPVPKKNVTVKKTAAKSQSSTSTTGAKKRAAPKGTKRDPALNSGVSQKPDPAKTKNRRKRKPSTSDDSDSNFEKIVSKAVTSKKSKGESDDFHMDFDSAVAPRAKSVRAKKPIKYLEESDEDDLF
# In short: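 Supercoiled pUC19 (130 ng) with compound at 20 or 50 µM, or etoposide as control, was incubated with human topoisomerase II (4 units) for 45 min at 37 °C in cleavage buffer. The reaction was stopped with 0.25% SDS plus proteinase K for 30 min at 50 °C. DNA forms were separated on 1% agarose containing ethidium bromide in TBE.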
# Nucleic Acid [10] = experiment: Binding affinity to poly(dA).poly(dT) duplex DNA assessed as change in thermal melting temperature at compound to DNA ratio of 0.1 by UV-vis spectroscopy; format: nucleic-acid assay
# Nucleic Acid [11] = experiment: Binding affinity to pBS 117bp DNA by DnaseI footprinting assay; format: nucleic-acid assay
# In short: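 Ligand and fragment were pre-incubated 15 min at 37 °C, then digested with DNase I at 0.001 unit/ml in 20 mM NaCl, 2 mM MgCl2, 2 mM MnCl2, pH 7.3. Products were resolved on a denaturing 8% polyacrylamide/8 M urea gel, with a G-track marker.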
# [12] = molecular target: T1, DNA topoisomerase 1 (Homo sapiens) (UniProt P11387); experiment: Inhibition of human topoisomerase 1-mediated DNA relaxation assessed as lack of nicking form by agarose gel electrophoresis
# T1 sequence (whole entry): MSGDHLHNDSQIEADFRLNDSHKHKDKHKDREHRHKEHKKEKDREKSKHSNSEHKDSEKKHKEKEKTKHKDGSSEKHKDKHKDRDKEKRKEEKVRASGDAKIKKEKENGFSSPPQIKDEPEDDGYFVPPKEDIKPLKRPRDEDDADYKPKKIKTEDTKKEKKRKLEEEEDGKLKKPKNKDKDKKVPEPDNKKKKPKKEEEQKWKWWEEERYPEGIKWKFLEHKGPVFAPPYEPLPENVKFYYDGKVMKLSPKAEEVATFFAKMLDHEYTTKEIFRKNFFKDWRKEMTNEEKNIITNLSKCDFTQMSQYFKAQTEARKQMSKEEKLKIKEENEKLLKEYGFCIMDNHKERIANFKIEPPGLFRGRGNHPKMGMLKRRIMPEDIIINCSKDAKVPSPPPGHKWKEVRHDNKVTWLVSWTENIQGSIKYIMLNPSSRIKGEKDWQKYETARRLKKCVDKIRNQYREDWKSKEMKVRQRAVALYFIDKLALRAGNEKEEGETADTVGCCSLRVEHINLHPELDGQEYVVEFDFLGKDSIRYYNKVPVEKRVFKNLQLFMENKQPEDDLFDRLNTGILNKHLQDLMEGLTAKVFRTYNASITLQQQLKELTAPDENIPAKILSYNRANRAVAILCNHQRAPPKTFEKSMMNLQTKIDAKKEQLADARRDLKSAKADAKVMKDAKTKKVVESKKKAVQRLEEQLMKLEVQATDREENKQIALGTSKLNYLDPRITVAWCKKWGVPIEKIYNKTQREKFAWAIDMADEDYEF
# In short: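 Supercoiled pUC19 (130 ng) was pre-incubated with compound at graded concentrations, or 20 or 50 µM in the cleavage assay. Human topoisomerase I (4 units) was then added for 45 min at 37 °C in 50 mM Tris pH 7.8, 50 mM KCl, 10 mM MgCl2, 1 mM DTT, 1 mM EDTA, 1 mM ATP. Camptothecin (20 µM) served as control. Samples ran on 1% agarose for 2 h at 120 V in TBE, with ethidium bromide either post-stained (relaxation) or included in the gel (cleavage).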
# Calf thymus DNA [13] = experiment: Binding affinity to calf thymus DNA assessed as change in melting temperature at a compound to DNA molar ratio of 0.1 by UV-vis spectroscopy; format: nucleic-acid assay; conditions: Bos taurus; in short: as §3
# HT-29 [14] = experiment: Cell cycle arrest in human HT-29 cells at 25 uM after 24 hrs using PI staining by flow cytometry
# Nucleic Acid [15] = experiment: Binding affinity to poly(dA).poly(dT) duplex DNA assessed as change in thermal melting temperature at compound to DNA ratio of 1 by UV-vis spectroscopy; format: nucleic-acid assay
# Calf thymus DNA [16] = experiment: Binding affinity to calf thymus DNA assessed as change in melting temperature at a compound to DNA molar ratio of 1 by UV-vis spectroscopy; format: nucleic-acid assay; conditions: Bos taurus; in short: as §3
# HT-29 [17] = experiment: Cell cycle arrest in human HT-29 cells assessed as accumulation at S phase at 25 uM after 24 hrs using PI staining by flow cytometry; format: functional; in short: as §2
# ACHN = experiment: Growth inhibition of human ACHN cells after 48 hrs by sulforhodamine B protein assay; format: functional
# In short: (§4)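 NCI 60-cell-line screen. Dose–response used at least five concentrations in 10-fold dilutions with 48 h continuous drug exposure. Growth was estimated by sulforhodamine B protein staining. GI50 is the molar concentration giving 50% growth inhibition versus control.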
# COLO 205 = experiment: Growth inhibition of human COLO205 cells after 48 hrs by sulforhodamine B protein assay; format: functional; conditions: COLO 205, 48 h; in short: as §4
# HT-29 [18] = experiment: Cell cycle arrest in human HT-29 cells assessed as accumulation at G2/M phase after 24 hrs using PI staining by flow cytometry; format: functional, cell-based; in short: as §2
# HT-29 [19] = experiment: Growth inhibition of human HT-29 cells after 48 hrs by sulforhodamine B protein assay; format: functional; conditions: HT-29, 48 h; in short: as §4
# HT-29 [20] = experiment: Cell cycle arrest in human HT-29 cells assessed as reduction of cells in G1 phase after 24 hrs using PI staining by flow cytometry; format: functional, cell-based; in short: as §2
# CCRF-CEM = experiment: Growth inhibition of human CCRF-CEM cells after 48 hrs by sulforhodamine B protein assay; format: functional; in short: as §4
# Calf thymus DNA [21] = experiment: Binding affinity to calf thymus DNA assessed as positive dichroic signal at phosphate/drug ratio by circular dichroism spectra; format: nucleic-acid assay; conditions: Bos taurus
# In short: (§5)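 Circular dichroism of drug at […] in 1 ml of 1 mM sodium cacodylate, pH 7.0, with or without CT-DNA at 10–200 µM. Phosphate/compound ratio ran from 0.4 to 8. The induced CD signal in the ligand absorption region was recorded.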
# Calf thymus DNA [22] = experiment: Binding affinity to calf thymus DNA assessed as quenching constant by fluorescence spectroscopy; format: nucleic-acid assay; conditions: Bos taurus; in short: as §1
# Calf thymus DNA [23] = experiment: Binding affinity to calf thymus DNA assessed as negative dichroic signal at phosphate/drug ratio by circular dichroism spectra; format: nucleic-acid assay; conditions: Bos taurus; in short: as §5
# UO-31 = experiment: Growth inhibition of human UO31 cells after 48 hrs by sulforhodamine B protein assay; format: functional; conditions: UO-31, 48 h; in short: as §4
# IGROV-1 = experiment: Growth inhibition of human IGROV1 cells after 48 hrs by sulforhodamine B protein assay; format: functional; conditions: IGROV-1, 48 h; in short: as §4
# OVCAR-3 = experiment: Growth inhibition of human OVCAR-3 cells after 48 hrs by sulforhodamine B protein assay; format: functional; conditions: OVCAR-3, 48 h; in short: as §4
# CAKI-1 = experiment: Growth inhibition of human Caki1 cells after 48 hrs by sulforhodamine B protein assay; format: functional; conditions: CAKI-1, 48 h; in short: as §4
Structure (SMILES),Activity (Calf thymus DNA [1]),ΔTm (Nucleic Acid [3]),ΔTm (Calf thymus DNA [4]),GI50 (HT-29 [5]),ΔTm (Calf thymus DNA [6]),ΔTm (Nucleic Acid [7]),Activity [9],ΔTm (Nucleic Acid [10]),Activity (Nucleic Acid [11]),Activity [12],ΔTm (Calf thymus DNA [13]),ΔTm (Nucleic Acid [15]),ΔTm (Calf thymus DNA [16]),Activity (HT-29 [17]),Activity (HT-29 [18]),GI50 (HT-29 [19]; read-out: GI50),GI50 (HT-29 [19]; read-out: pGI50 (converted)),Activity (HT-29 [20]),also measured
CN(C)CCCNC(=O)c1cc2c3cc(Cl)ccc3[nH]c2c2ncccc12,4.84 ×10³ /M,9.2 °C,8.8 °C,9.23 µM,7.4 °C,20.4 °C,Active,6.1 °C,Active,Active,3 °C,27.8 °C,13.2 °C,–,–,–,–,–,Activity (HT-29 [2]): 26.1%; Activity (HT-29 [8]): Active; Activity (HT-29 [14]): Active
CN(C)CCCNC(=O)c1cc2c3ccccc3[nH]c2c2ncccc12,5.94 ×10² /M,8.9 °C,4.4 °C,10.1 µM,4.4 °C,11.6 °C,Active,2.9 °C,Active,Active,0 °C,17.5 °C,7.3 °C,31.7%,Active,10.3 µM,1.02 µM,Active,GI50 (ACHN; read-out: GI50): 5.24 µM; GI50 (ACHN; read-out: pGI50 (converted)): 5.25 µM; GI50 (COLO 205; read-out: GI50): 4.43 µM; GI50 (COLO 205; read-out: pGI50 (converted)): 4.47 µM; GI50 (CCRF-CEM; read-out: GI50): 4.31 µM; GI50 (CCRF-CEM; read-out: pGI50 (converted)): 4.27 µM
CN(C)CCCNC(=O)c1cc2c3cc(Cl)ccc3[nH]c2c2ccncc12,–,17.3 °C,10.7 °C,2.2 µM,6.6 °C,22.7 °C,–,10.3 °C,Active,–,3.6 °C,28.3 °C,13.9 °C,–,Active,–,–,–,Activity (Calf thymus DNA [21]): Active; KSV (Calf thymus DNA [22]): 9.95 ×10³ /M; Activity (Calf thymus DNA [23]): Active
CN(C)CCNC(=O)c1cc2c3ccccc3[nH]c2c2ncccc12,–,11.8 °C,2.9 °C,11.5 µM,3 °C,14.5 °C,Active,2.9 °C,Active,Active,0 °C,18.9 °C,7.3 °C,32.6%,Active,5.27 µM,5.25 µM,Active,GI50 (UO-31; read-out: GI50): 2.13 µM; GI50 (UO-31; read-out: pGI50 (converted)): 2.09 µM; GI50 (IGROV-1; read-out: GI50): 1.14 µM; GI50 (IGROV-1; read-out: pGI50 (converted)): 1.1 µM; GI50 (OVCAR-3; read-out: GI50): 0.0254 µM; GI50 (OVCAR-3; read-out: pGI50 (converted)): 0.0251 µM; GI50 (CAKI-1; read-out: GI50): 0.515 µM; GI50 (CAKI-1; read-out: pGI50 (converted)): 0.525 µM
